Compounds with a hit are over-represented: about 3% of the library has one in this group of screens.
SENP7 inh: inhibitors of human SENP7 protease; Q9BQF6; inhibition, % at 5 µM; AID 434973; recombinant SENP7, Z-RLRGG-aminoluciferin luminescence, 40 min; 330,000 compounds, 1.5% hits;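 active means inhibition above about 50% at the single test dose, limit read from the data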;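 further: plate controls were DMSO with enzyme for no effect and no enzyme buffer wells for full effect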
Target sequence (Q9BQF6 706-1050 limits assumed): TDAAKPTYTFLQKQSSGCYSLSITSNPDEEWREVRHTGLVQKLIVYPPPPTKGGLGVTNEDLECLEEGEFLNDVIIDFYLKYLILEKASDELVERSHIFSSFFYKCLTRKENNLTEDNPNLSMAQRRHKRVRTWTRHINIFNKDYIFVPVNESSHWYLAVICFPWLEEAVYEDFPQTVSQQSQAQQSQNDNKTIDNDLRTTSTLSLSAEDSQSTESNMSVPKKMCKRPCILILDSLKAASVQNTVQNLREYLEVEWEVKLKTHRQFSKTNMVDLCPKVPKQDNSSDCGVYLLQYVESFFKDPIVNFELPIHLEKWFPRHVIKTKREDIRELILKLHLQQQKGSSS
Apaf-1 inh: blocks human Apaf-1 apoptosome activity. reconstituted apoptosome caspase-3 activity, DEVD-Rh110 fluorescence. 330,000 compounds, 0.71% hits. O14727. inhibition, % at 20 µM; active means inhibition of at least 40% at 20 µM;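 further: plate controls were DMSO wells for no effect and DEVD-CHO caspase inhibitor wells for full effect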
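System – cell-free apoptosome with Apaf-1, procaspase-3 and caspase-9 · Buffer or medium – pH 7.5 Hepes buffer with CHAPS, BSA, DTT · Also added – cytochrome c with DEVD-Rh110 · Times – 30 min compound preincubation, 50 min activation, room temperature · Technique – Rh110 fluorescence intensity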
SENP6 block: blocks the human protease SENP6; 330,000 compounds, 1.8% hits; Recombinant SENP6 catalytic domain, aminoluciferin luminescence; inhibition, % at 10 µM; AID 2599; Q9GZR1;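 active means inhibition above about 50% at the single tested dose, limit read from the data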;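 further: plate controls were DMSO wells with enzyme for no effect and DMSO wells lacking enzyme for full effect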
SENP8 block-1: inhibitors of human SENP8 protease | Q96LD8 | recombinant SENP8, Nedd8 substrate fluorescence | inhibition, % at 20 µM | 360,000 compounds, 0.64% hits | AID 602440; in the data active means inhibition mostly above about 40%, no sharp cut-off; inactive means mostly below about 27%
Target sequence (Q96LD8 whole entry, looked up): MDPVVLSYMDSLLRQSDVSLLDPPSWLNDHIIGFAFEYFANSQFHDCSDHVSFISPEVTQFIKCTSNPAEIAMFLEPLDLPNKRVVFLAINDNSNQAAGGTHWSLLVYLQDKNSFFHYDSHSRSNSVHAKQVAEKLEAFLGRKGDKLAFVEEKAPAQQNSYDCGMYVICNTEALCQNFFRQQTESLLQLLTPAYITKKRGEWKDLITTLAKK
UBC13 polyUb: inhibitors of human UBC13 polyubiquitin chain formation. inhibition, % at 20 µM. P61088. 330,000 compounds, 0.47% hits. TR-FRET; in the data active means inhibition above about 45%, passing the limit was not always enough
Target sequence (P61088 whole entry, looked up): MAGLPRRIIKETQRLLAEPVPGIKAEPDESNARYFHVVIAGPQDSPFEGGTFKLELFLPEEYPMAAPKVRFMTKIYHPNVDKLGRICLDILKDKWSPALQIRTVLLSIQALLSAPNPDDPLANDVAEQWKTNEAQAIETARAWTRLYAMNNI
SENP8 block-2: SENP8 protease inhibition; inhibition, % at 10 µM; Q96LD8; 330,000 compounds, 1.2% hits; purified SENP8, Z-RLRGG-aminoluciferin cleavage, luminescence; AID 2540; in the data active means inhibition above about 50%
SENP8 conf: human SENP8 inhibition, confirmed; shares compounds with SENP7 inh; Recombinant SENP8, Z-RLRGG-aminoluciferin luminescence, 60 min; inhibition, % at 12.5 µM; 6,200 compounds, 40% hits; AID 488912;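 active means mean inhibition across replicates above about 50%, limit read from the data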
SENP6 conf: confirmation of human SENP6 protease inhibitors. AID 488915. shares compounds with SENP7 inh. 6,200 compounds, 58% hits. inhibition, % at 12.5 µM. recombinant SENP6, Z-RLRGG-aminoluciferin luminescence
SENP7 conf: human SENP7 inhibition, confirmed; inhibition, % at 12.5 µM; 6,200 compounds, 69% hits; recombinant SENP7, Z-RLRGG-aminoluciferin luminescence, 40 min; shares compounds with SENP7 inh
Casp3 SENP sel: caspase-3 inhibition (SENP selectivity assay). shares compounds with SENP7 inh. purified caspase-3, Z-DEVD-aminoluciferin luminescence, 60 min. inhibition, % at 12.5 µM. 6,200 compounds, 60% hits. AID 488918;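 active means mean inhibition above about 50%, limit read from the data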;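 further: plate controls were enzyme with DMSO for no effect and wells without caspase-3 for full effect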
Luc interf: luminescence interference (SENP counter-screen). shares compounds with SENP7 inh. Pre-incubated SENP8/Z-RLRGG-aminoluciferin, luciferase luminescence interference. inhibition, % at 12.5 µM. 6,200 compounds, 39% hits. AID 488919;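 active means mean inhibition above about 50% when retested at one dose, limit read from the data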;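 further: plate controls were DMSO wells with completed reaction for no effect and substrate without enzyme for full effect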
Apaf-1 inh conf2: confirmation of Apaf-1 inhibitors | shares compounds with Apaf-1 inh | reconstituted apoptosome, caspase-3 DEVD-Rh110 fluorescence | inhibition, % at 20 µM | 1,800 compounds, 25% hits;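 active means mean inhibition of at least 40% at 20 µM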;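 further: plate controls were DMSO wells for no effect and DEVD-CHO caspase inhibitor control wells for full effect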
Rh110 interf inh: counter-screen for Apaf-1 inhibitors: fluorescence interference; shares compounds with Apaf-1 inh; 1,800 tested, under 10 active; Rh110 fluorescence interference, quenched caspase reaction; AID 504615; activation (fluorescence interference), % at 20 µM;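 active means signal rise of 40% or more at 20 µM, treated as a fluorescence artifact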
Apaf1 inh interf: Apaf-1 inhibitor counter-screen fluorescence artifact. shares compounds with Apaf-1 inh. fluorescence interference counterscreen, Apaf-1 assay format. IC50, µM. 460 tested, under 10 active; call rule not given here
Numbers without * were called inactive; i = inactive; nt = no result shown; ! = repeats disagree.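 How the source made its calls, unless noted: active means mean inhibition above about 50% in the one-dose retest (limit read from the data); inactive means the rest.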

SMILES	SENP7 inh	Apaf-1 inh	SENP6 block	SENP8 block-1	UBC13 polyUb	SENP8 block-2	SENP8 conf	SENP6 conf	SENP7 conf	Casp3 SENP sel	Luc interf	Apaf-1 inh conf2	Rh110 interf inh	others
N#Cc1c(N)n(CCc2ccc(F)cc2)c2nc3ccccc3nc12	15	82*	62*	-413	-12	24	-17	0	4	-1	-2	19	10
NC(COCc1ccccc1)c1csc(NC(=O)Nc2cccc(Cl)c2)n1 (centres undefined)	nt	nt	nt	26	nt	nt	nt	nt	nt	nt	nt	nt	nt
COc1ccc(C2c3c(-c4ccccc4O)n[nH]c3C(=O)N2CCc2ccc(OC)c(OC)c2)cc1 (centres undefined)	-6	26	-10	11	-18	-13	nt	nt	nt	nt	nt	nt	nt
CCN(C(=S)NC(=O)c1ccco1)c1cccc2ccccc12	23	82*	70*	-483	-21	33	13	17	9	3	5	17	8
CC(/C=C1\SC(=S)N(NS(=O)(=O)c2ccccc2)C1=O)=C\c1ccccc1	3	-2	96*	33	-14	80*	92*	92*	37	44	16	nt	nt
Brc1ccc(-c2cn3nc4c(nc3n2)CCCC4)cc1	20	41*	70*	-406	11	74*	38	66*	60*	43	10	32	7
Cc1ccc(-n2nc3ccc(N)cc3n2)cc1Cl	22	96*	90*	-300	-4	87*	12	63*	76*	63*	2	47*	2	Apaf1 inh interf=>100
Oc1ccccc1C1Nc2cccc3cccc(c23)N1	5	7	30	-113	-26	16	nt	nt	nt	nt	nt	nt	nt
CC1(C(=O)NCc2ccccc2)CCC(=O)N1C1CC1 (centres undefined)	nt	nt	nt	11	nt	nt	nt	nt	nt	nt	nt	nt	nt
Cn1c(=O)c2c(ncn2CC(COCc2ccc(Cl)cc2)OCc2ccc(Cl)cc2)n(C)c1=O (centres undefined)	4	17	-8	5	3	0	nt	nt	nt	nt	nt	nt	nt
CCOc1ccc(/C(O)=C2\C(=O)C(=O)N(c3ccccn3)C2c2ccccc2F)c(C)c1 (centres undefined)	nt	nt	nt	-6	nt	nt	nt	nt	nt	nt	nt	nt	nt
O=[N+]([O-])c1ccccc1-c1ccc(/C=N/n2cnnc2)o1	4	-2	15	19	-26	3	nt	nt	nt	nt	nt	nt	nt
CC(=O)Oc1ccc(C(=O)Nc2ccc3c(c2)OCCO3)cc1	47	0	50	19	-4	2	nt	nt	nt	nt	nt	nt	nt
COc1c(C)cc(C(O)c2ncc(-c3ccccc3C)[nH]2)cc1C (centres undefined)	nt	nt	nt	10	nt	nt	nt	nt	nt	nt	nt	nt	nt
CC(=O)C1=CCC(c2ccco2)N(S(=O)(=O)c2ccc(C)cc2)C1 (centres undefined)	nt	nt	nt	20	nt	nt	nt	nt	nt	nt	nt	nt	nt
CCn1c(=O)c2cc(C(=O)N(C)c3ccc(OC)cc3OC)sc2c2ccccc21	1	19	-14	3	-8	4	nt	nt	nt	nt	nt	nt	nt
C=CCn1c(NC(=O)c2ccccc2Cl)c(C#N)c2nc3ccccc3nc21	49	96*	94*	-353	-29	97*	26	73*	66*	6	5	60*	5	Apaf1 inh interf=>100
CC(=O)c1sc(N/N=C/c2cccc(O)c2)nc1C	1	-5	11	-402	5	4	nt	nt	nt	nt	nt	nt	nt
CC(C)(C)c1cc(C(=O)N/N=C/c2ccc(-c3ccccc3[N+](=O)[O-])o2)n[nH]1	22	42*	52*	30	-38	43	-6	3	-6	-12	-6	16	-3
COc1ccc(N/C=C2\CCc3ccccc3C2=O)cc1	32	79*	97*	-228	-67	96*	36	101*	104*	99*	70*	36	16
O=C1/C(=N\S(=O)(=O)c2cccs2)C([n+]2ccc(CCCc3ccccc3)cc2)=C([O-])c2ccccc21	21	46*	60*	32	-90	39	-10	28	5	-1	-11	13	-6
O=C(O)C1CCCCC1C(=O)NCCc1ccncc1 (centres undefined)	10	-1	-2	12	3	1	nt	nt	nt	nt	nt	nt	nt
Cc1ccc(S(=O)(=O)Nc2nc3ccccc3nc2N2CCN(c3ccccc3F)CC2)cc1	1	4	-9	-482	-14	1	nt	nt	nt	nt	nt	nt	nt
COc1ccc2sc(-c3ccccc3OC)c(-c3ccc(SC)cc3)c2c1	nt	nt	nt	-54	nt	nt	nt	nt	nt	nt	nt	nt	nt
O=C(Nc1ccccn1)c1ccc2ccccc2c1O	25	45*	63*	i	-1	43	49	45	76*	63*	59*	5	7
SMILES	SENP7 inh	Apaf-1 inh	SENP6 block	SENP8 block-1	UBC13 polyUb	SENP8 block-2	SENP8 conf	SENP6 conf	SENP7 conf	Casp3 SENP sel	Luc interf	Apaf-1 inh conf2	Rh110 interf inh	others
COc1ccc(CN2C(=O)Cc3c2nc(N)c2c(N)nc(N4CCOCC4)c(C#N)c32)cc1	27	86*	66*	-446	-6	30	-6	-1	-10	1	1	25	22
Cc1cc(C)c(S(=O)(=O)/N=C2/C=C(SCC(=O)O)C(=O)c3ccccc32)cc1C	18	72*	62*	54*	-57	28	15	36	5	-1	-6	55*	-2	Apaf1 inh interf=>100
Cc1ccccc1OCC(=O)NNC(=O)C1CCN(c2ncnc3sc(C)c(C)c23)CC1	-5	13	-1	-3	10	8	nt	nt	nt	nt	nt	nt	nt
CC1CCN(C2=C(NS(=O)(=O)c3ccc(Br)cc3)C(=O)c3ccccc3C2=O)CC1	27	54*	55*	26	-91	29	9	14	-2	15	0	26	-3
CC(=O)Nc1ccc(C(=O)OCC(=O)c2cccc([N+](=O)[O-])c2)cc1	5	-3	-12	4	-3	0	nt	nt	nt	nt	nt	nt	nt
O=C1C(Nc2cccc(O)c2)=C(N2CCCCC2)C(=O)c2ccccc21	41	88*	81*	76*	-76	63*	57*	77*	45	94*	-1	91*	0	Apaf1 inh interf=>100
O=C1C(Cl)=C(NCc2cccnc2)C(=O)c2ccccc21	30	85*	60*	86*	-447	30	47	72*	27	66*	3	65*	8	Apaf1 inh interf=>100
CC(=O)N=Cc1c(C)c(C#N)c(=O)n(C)c1O	14	44*	57*	-16	-13	10	-23	-18	-6	-5	-4	-2	-1
